A value given as a limit tells only on which side of the number the result lay.

In series [1] the target is T1, Nuclear receptor subfamily 1 group I member 3 (Mus musculus, UniProt O35627).
T1 sequence (O35627 whole entry): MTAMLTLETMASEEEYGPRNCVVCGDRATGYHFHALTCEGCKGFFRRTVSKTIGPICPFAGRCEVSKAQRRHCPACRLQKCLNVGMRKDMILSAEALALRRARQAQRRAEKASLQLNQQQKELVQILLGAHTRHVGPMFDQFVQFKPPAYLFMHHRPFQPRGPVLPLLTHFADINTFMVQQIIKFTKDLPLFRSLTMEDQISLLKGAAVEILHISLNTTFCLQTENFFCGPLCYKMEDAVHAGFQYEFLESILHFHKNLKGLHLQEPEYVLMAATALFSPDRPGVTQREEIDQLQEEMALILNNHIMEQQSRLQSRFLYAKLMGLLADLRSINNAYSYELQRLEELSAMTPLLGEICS
The series can be described thus: Increase in nuclear co-repressor receptor binding to wild type mouse CAR expressed in […] cells at 2 uM by yeast two-hybrid assay. In kind it is cell-based. In outline: (§1)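 Yeast two-hybrid: yeast expressing wild-type or mutant mouse CAR LBD plus SRC-1 or NCoR, selected on SD medium lacking Leu and Trp. Pooled colonies treated with DMSO or test chemical for 3.5 h. β-Galactosidase normalized to cell density. SRC-1 reference: wild-type + DMSO = 100. NCoR reference: 10 µM androstenol = 100. Mean ± SD, two independent determinations, each in triplicate.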

Series [2] has as its target T2, Nuclear receptor subfamily 1 group I member 3 (Mus musculus, UniProt O35627, F171A). The series can be described thus: Activation of mouse CAR F171A mutant expressed in HEK293 cells at 10 uM by mammalian one-hybrid assay. It is filed as cell-based. The following applies: hek293, 10 µM.
In series [3] the target is T3, Nuclear receptor subfamily 1 group I member 3 (Mus musculus, UniProt O35627, L212A). Briefly: Activation of mouse CAR L212A mutant expressed in HEK293 cells at 10 uM by mammalian one-hybrid assay. In kind it is cell-based. The following applies: hek293, 10 µM.
T3 sequence (O35627 whole entry L212A, the tested form may be a part): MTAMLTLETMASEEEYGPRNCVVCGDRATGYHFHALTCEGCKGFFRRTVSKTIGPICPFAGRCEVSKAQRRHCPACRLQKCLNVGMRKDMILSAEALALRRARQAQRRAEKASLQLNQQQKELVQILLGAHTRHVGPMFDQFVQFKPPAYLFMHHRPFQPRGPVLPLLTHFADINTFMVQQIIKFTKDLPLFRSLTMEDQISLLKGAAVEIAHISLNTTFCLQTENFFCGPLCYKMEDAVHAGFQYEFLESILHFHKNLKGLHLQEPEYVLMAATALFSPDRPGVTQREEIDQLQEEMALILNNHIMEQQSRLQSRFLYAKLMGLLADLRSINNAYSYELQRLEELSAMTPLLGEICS
For series [4], the target named is T4, Nuclear receptor subfamily 1 group I member 3 (Mus musculus, UniProt O35627, L253F). Briefly: Decrease in mouse CAR L253F mutant activation expressed in HEK293 cells at 10 uM by mammalian one-hybrid assay. In kind it is cell-based. The following applies: read-out: Activity. In outline: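 GAL4-DBD fused to mouse CAR LBD (residues 118-358), wild-type or point mutant, cotransfected with UASx4-tk-luc reporter and pCMVβ into HEK293 cells. Cells were exposed to final 1 µM, 2 µM or 10 µM test chemical, or 0.1% v/v DMSO, for 24 h after transfection. Luciferase was normalized to β-galactosidase and set against empty GAL4 vector (=1.0). Mean ± standard deviation, three independent experiments.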
T4 sequence (O35627 whole entry L253F, the tested form may be a part): as the sequence (O35627 whole entry L212A, the tested form may be a part) above, with A212L, L253F counted along it

For series [5], the target named is T5, Nuclear receptor subfamily 1 group I member 3 (Mus musculus, UniProt O35627, N175A). Briefly: Enhancement of steroid receptor co-activator 1 binding to mouse CAR N175A mutant […] at 10 uM by yeast two-hybrid assay. It is filed as cell-based.
T5 sequence (O35627 whole entry N175A): as the sequence (O35627 whole entry L212A, the tested form may be a part) above, with N175A, A212L counted along it
In series [6] the target is T3, Nuclear receptor subfamily 1 group I member 3. Briefly: Decrease in nuclear co-repressor receptor binding to mouse CAR L212A mutant […] at 10 uM by yeast two-hybrid assay. It is filed as cell-based. Details: scale not given: the % may be the effect or the level left; call rule not given here.
The target in series [7] is T6, Nuclear receptor subfamily 1 group I member 3 (Mus musculus, UniProt O35627, S251L). Briefly: Decrease in nuclear co-repressor receptor binding to mouse CAR S251L mutant […] at 10 uM by yeast two-hybrid assay. In kind it is cell-based. On the set-up: scale not given: the % may be the effect or the level left.
T6 sequence (O35627 whole entry S251L): as the sequence (O35627 whole entry L212A, the tested form may be a part) above, with A212L, S251L counted along it
For series [8], the target named is T6, Nuclear receptor subfamily 1 group I member 3. The series can be described thus: Effect on steroid receptor coactivator 1 binding to mouse CAR S251L mutant […] at 10 uM by yeast two-hybrid assay. In kind it is cell-based. The following applies: read-out: Activity. In outline:
(§2)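 Yeast two-hybrid assay. Yeast co-expressing wild-type or mutant mouse CAR LBD and the SRC-1 partner were selected on SD plates lacking leucine and tryptophan. Random colonies were pooled and amplified, then treated with DMSO or test chemical for 3.5 h. β-galactosidase activity was normalized to cell density and set relative to wild-type mCAR + SRC-1 with DMSO (=100). Mean ± standard deviation of two determinations, each in triplicate.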

The target of series [9] is T7, Nuclear receptor subfamily 1 group I member 3 (Mus musculus, UniProt O35627, I252L). Briefly: (§3) Enhancement of steroid receptor coactivator 1 binding to mouse CAR I252L mutant […] at 10 uM by yeast two-hybrid assay. In kind it is cell-based.
T7 sequence (O35627 whole entry I252L): as the sequence (O35627 whole entry L212A, the tested form may be a part) above, with A212L, I252L counted along it
Series [10] has as its target T7, Nuclear receptor subfamily 1 group I member 3. The description is as §3. It is filed as cell-based. Summed up:
as §1
The source holds these as a separate data set.

Series [11] addresses T8, Nuclear receptor subfamily 1 group I member 3 (Mus musculus, UniProt O35627, T350A). The series can be described thus: Decrease in nuclear co-repressor receptor binding to mouse CAR T350A mutant […] at 10 uM by yeast two-hybrid assay. It is filed as cell-based. On the set-up: scale not given: the % may be the effect or the level left.
Series [12] concerns the target T9, Nuclear receptor subfamily 1 group I member 3 (Mus musculus, UniProt O35627, L353A). Briefly: Decrease in nuclear co-repressor receptor binding to mouse CAR L353A mutant […] at 10 uM by yeast two-hybrid assay. In kind it is cell-based. The following applies: read-out: Activity. Summed up:
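Yeast expressing wild-type or mutant mouse CAR LBD plus NCoR, selected on SD plates lacking leucine and tryptophan. Pooled colonies treated with DMSO or compound for 3.5 h. β-Galactosidase activity normalized to cell density. Reference is 10 µM androstenol (=100). Mean ± SD of two independent determinations, each in triplicate.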

Series [13] addresses T9, Nuclear receptor subfamily 1 group I member 3. The series can be described thus: Effect on steroid receptor coactivator 1 binding to mouse CAR L353A mutant […] at 10 uM by yeast two-hybrid assay. It is filed as cell-based. The following applies: read-out: Activity. In outline: as §2
Series [14] has as its target T1, Nuclear receptor subfamily 1 group I member 3. Briefly: Enhancement of steroid receptor coactivator 1 binding to wild type mouse CAR expressed in HEK293 cells at 1 uM by yeast two-hybrid assay. The following applies: read-out: FC.
Series [15] has the same target. Briefly: Enhancement of steroid receptor coactivator 1 binding to wild type mouse CAR expressed in HEK293 cells at 10 uM by yeast two-hybrid assay. The following applies: for fold induction at 10 µM: HEK293, mouse, read-out: FC.
Series [16] has as its target T7, Nuclear receptor subfamily 1 group I member 3. The following applies: HEK293, mouse, read-out: Activity.
Series [17] concerns the target T2, Nuclear receptor subfamily 1 group I member 3. The following applies: HEK293, mouse.
The target of series [18] is T5, Nuclear receptor subfamily 1 group I member 3. The following applies: HEK293, mouse, read-out: Activity.
The target of series [19] is Nuclear receptor subfamily 1 group I member 3 (Mus musculus, UniProt O35627, H213A). The following applies: HEK293, mouse.
Chain of Nuclear receptor subfamily 1 group I member 3 (Mus musculus, UniProt O35627, H213A) (O35627 whole entry H213A): as the sequence (O35627 whole entry L212A, the tested form may be a part) above, with A212L, H213A counted along it
Series [20] addresses T4, Nuclear receptor subfamily 1 group I member 3. The following applies: HEK293, mouse.
The target in series [21] is T8, Nuclear receptor subfamily 1 group I member 3. The following applies: HEK293, mouse.
Series [22] has as its target T10, Nuclear receptor subfamily 1 group I member 3 (Mus musculus, UniProt O35627, T350M). The following applies: HEK293, mouse, read-out: Activity.
Series [23] has as its target T10, Nuclear receptor subfamily 1 group I member 3. The following applies: HEK293, mouse.

T2 sequence (O35627 whole entry F171A): as the sequence (O35627 whole entry L212A, the tested form may be a part) above, with F171A, A212L counted along it
T10 sequence (O35627 whole entry T350M): as the sequence (O35627 whole entry L212A, the tested form may be a part) above, with A212L, T350M counted along it
T9 sequence (O35627 whole entry L353A, the tested form may be a part): as the sequence (O35627 whole entry L212A, the tested form may be a part) above, with A212L, L353A counted along it
T8 sequence (O35627 whole entry T350A): as the sequence (O35627 whole entry L212A, the tested form may be a part) above, with A212L, T350A counted along it

On to `COc1ccccc1CC(CC(=O)Cc1ccccc1)OC` (configuration not stated), for which the “fold change (FC)” value in series [1] was 4. For the same molecule, the Activity is given as > 100% in [2]; < 50% in series [3]; > 150% in [5]; “>= 50%” in series [6]; “>= 50%” in [7]; “>= 50%” in [9]. For the same molecule, the Activity in series [10] was > 50%; in [11], “>= 50%”. For the same molecule, the inhibition at 10 µM was < 50% in series [4]; ≥ 50% in series [12]; < 50% in series [16]; ≥ 50% in [18]; ≥ 50% in series [22]. Further, the activity at 10 µM in [8], in [13], in series [17], in series [19], in [20] and in series [21] was < 50% in each case. Besides, the fold induction at 1 µM in series [14] was 2.5. In addition, in series [15], the fold induction at 10 µM turned out to be 2.5.
Turning to `COc1ccc(C(=O)CCCc2ccccc2)cc1`, in [1], the “fold change (FC)” value turned out to be 4. The Activity is recorded as > 100% in [2]; 50% in series [3]; “>= 50%” in [5]; “>= 50%” in [7]; > 150% in [9]; “>= 50%” in [10]. Further, the Activity result in series [11] is “>= 50%”. Besides, the inhibition at 10 µM was < 50% in series [4], 50% in series [16], ≥ 50% in series [18] and ≥ 50% in series [22]. Also, the activity at 10 µM in series [8], in [13], in [17], in series [19], in series [20] and in [21] was < 50% each time. Moreover, the activity at 10 µM in series [23] was < 50%. For the same molecule, in series [14], the fold induction at 1 µM is 2.5. In addition, the fold induction at 10 µM in [15] was 2.5.
With `COc1ccc(C(c2ccc(OC)cc2)C(Cl)(Cl)Cl)cc1` [METHOXYCHLOR], in series [1], the “fold change (FC)” value is reported as 4. In addition, the Activity in series [2] is on record as < 50%; in [3] it was 50%; in [6], “>= 50%”; in series [7], “>= 50%”; in series [9], “>= 50%”; in series [10], “>= 50%”. Moreover, in series [11], the Activity result is given as “>= 50%”. Moreover, the activity at 10 µM in series [8], in series [13], in [17], in [19], in series [20] and in series [21] was < 50% in each case. In addition, the activity at 10 µM in series [23] was < 50%. The inhibition at 10 µM in [12] is ≥ 50%; in series [16] it was 50%; in series [18], ≥ 50%; in series [22], ≥ 50%. In addition, the fold induction at 1 µM in series [14] came out at 2.5. In [15], the fold induction at 10 µM was found to be 2.5.
With `C[C@]12CC[C@@H](O)C[C@@H]1CC[C@@H]1[C@@H]2CC[C@]2(C)C=CC[C@@H]12` [ANDROSTENOL], the inhibition at 10 µM in series [4] was < 50%; in series [12], ≥ 50%; in [16] it was < 50%; in series [18], ≥ 50%; in series [22] it was ≥ 50%. Also, the Activity in [5] is given as > 150%; in series [6], “>= 50%”; in series [7], “>= 50%”; in [9], > 150%; in [11], “>= 50%”; in series [15] (mouse, hek293, 10 µM) it was “Not Active”. In addition, the activity at 10 µM in [8], in series [13], in series [17], in series [19], in [20] and in series [21] was < 50% throughout. For the same molecule, in series [23], the activity at 10 µM was < 50%.
As to `Clc1ccccc1C(c1ccccc1)(c1ccccc1)n1ccnc1` [CLOTRIMAZOLE], in series [1], the “fold change (FC)” value was determined as 4. The fold induction at 1 µM in series [14] was 2.5. Moreover, the fold induction at 10 µM in series [15] is 2.5.
Turning to `Clc1cnc(Oc2ccc(Oc3ncc(Cl)cc3Cl)cc2)c(Cl)c1`, the fold induction at 1 µM in series [14] was 2.5. Besides, the fold induction at 10 µM in series [15] turned out to be 2.5.

Values taken from ChEMBL document CHEMBL1152300, “Ligand specificity of constitutive androstane receptor as probed by induced-fit docking and mutagenesis” (J Med Chem, 2008).
